Assay results: ChEMBL document CHEMBL4304748, “Design, Synthesis, and Biological Evaluation of a New Series of Carvedilol Derivatives That Protect Sensory Hair Cells from Aminoglycoside-Induced Damage by Blocking the Mechanoelectrical Transducer Channel” (J Med Chem, 2019)
Activity calls are given as the source filed them. The rule behind the calls is not given here.

How the values were obtained:
Mus musculus [1] = organism: Mus musculus; assay: Inhibition of MET in CD-1 mouse outer hair cells assessed as reduction in MET currents at 3 to 10 uM measured at -160 mV to +96 mV membrane potential by patch clamp assay
Mus musculus [2] = organism: Mus musculus; assay: Otoprotective activity against gentamicin-induced outer hair cell death in CD-1 mouse cochlea at 10 uM after 48 hrs by TRITC-phalloidin staining-based microscopic analysis relative to control; format: functional
Procedure, shortened: (§1)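 Mouse cochlear cultures coincubated for 48 h with 5 μM gentamicin plus compound (5, 10 or 20 μM). OHCs counted in a 300 μm long segment of the mid-basal cochlea. Counts compared with 0.5% DMSO control and with gentamicin + 0.5% DMSO cultures.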

[3] = Solubility of the compound; format: physicochemical
[4] = Binding affinity to MET in CD-1 mouse cochlear outer hair cells measured at +16 mV membrane potential by patch clamp assay
Procedure, shortened: (§2)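 MET currents recorded from OHCs before and during extracellular superfusion of compound at 1, 3 and 10 μM, over membrane potentials from -164 to +96 mV. Currents normalized to the peak control current at +96 mV for each cell. Dose–response curves built at each membrane potential and fitted with eq 1 to give K_D and Hill coefficient.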

[5] = Binding affinity to MET in CD-1 mouse cochlear outer hair cells measured at +96 mV membrane potential by patch clamp assay; procedure, shortened: as §2
[6] = Toxicity in 3 days post fertilized AB zebrafish larvae assessed as effect on blood circulation at 100 uM incubated for 48 hrs by inverted microscopic method; set-up: species or system Danio rerio; details: in vivo
Procedure, shortened: (§3)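 Zebrafish larvae at 3 dpf treated with compound at 30 or 100 μM for 48 h in three trials. Larvae scored for survival and for circulation, then startled and assayed for movement.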

[7] = Otoprotective activity against gentamicin-induced outer hair cell death in CD-1 mouse cochlea at 5 uM after 48 hrs by TRITC-phalloidin staining-based microscopic analysis relative to control; format: functional; procedure, shortened: as §1
Staphylococcus aureus [8] = assay: Effect on gentamycin-induced antibacterial activity against Staphylococcus aureus at 2.2 uM incubated for 16 to 20 hrs by BacTiter-Glo assay; format: ADME, organism-based; details: in vivo
[9] = Toxicity in 3 days post fertilized AB zebrafish larvae assessed as effect on larval movement at 100 uM incubated for 48 hrs; set-up: species or system Danio rerio; details: in vivo; procedure, shortened: as §3
[10] = Cytotoxicity in CD-1 mouse cochlea assessed as induction of cell death in outer hair cell at >=30 uM after 48 hrs by confocal microscopic analysis; format: toxicity, tissue-based
Procedure, shortened: (§4)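 Mouse cochlear cultures exposed for 48 h to compound, either alone or with 5 μM gentamicin. Controls received 0.5% DMSO, or 5 μM gentamicin + 0.5% DMSO. Hair cell survival counted in a 300 μm segment of the mid-basal region. Confocal imaging used to assess IHC and OHC stereociliary bundle morphology.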

Klebsiella pneumoniae [11] = assay: Effect on gentamycin-induced antibacterial activity against Klebsiella pneumoniae at 11 uM incubated for 16 to 20 hrs by BacTiter-Glo assay; format: ADME, organism-based; details: in vivo
Mus musculus [12] = organism: Mus musculus; assay: Otoprotective activity against gentamicin-induced outer hair cell death in CD-1 mouse cochlea at 20 uM after 48 hrs by TRITC-phalloidin staining-based microscopic analysis relative to control; format: functional; procedure, shortened: as §1
[13] = Cytotoxicity in CD-1 mouse cochlea assessed as induction of cell death in outer hair cell at 30 uM in presence of gentamicin after 48 hrs by confocal microscopic analysis; format: toxicity, tissue-based; procedure, shortened: as §4
[14] = Binding affinity to MET in CD-1 mouse cochlear outer hair cells measured at -164 mV membrane potential by patch clamp assay; procedure, shortened: as §2
[15] = Toxicity in 3 days post fertilized AB zebrafish larvae assessed as reduction in larvae survival at 30 uM incubated for 48 hrs; set-up: species or system Danio rerio; details: in vivo; procedure, shortened: as §3
[16] = Toxicity in 3 days post fertilized AB zebrafish larvae assessed as reduction in larvae survival at 100 uM incubated for 48 hrs; set-up: species or system Danio rerio; details: in vivo; procedure, shortened: as §3
Mus musculus [17] = organism: Mus musculus; assay: Inhibition of MET channel in CD-1 mouse outer hair bundles assessed as time constant of inward current decline at 3 uM at holding potential of […] by patch clamp assay
Procedure, shortened: (§5)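 MET channels opened by steps from a holding potential of -84 mV, with 1 or 3 μM compound superfused. Currents averaged from 10 repetitions. The current decline was fitted with single exponentials to give time constants, and drug entry rates into hair cells were calculated from these.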

Staphylococcus aureus [18] = assay: Effect on gentamycin-induced antibacterial activity against Staphylococcus aureus at 11 uM incubated for 16 to 20 hrs by BacTiter-Glo assay; format: ADME, organism-based; details: in vivo
Danio rerio [19] = organism: Danio rerio; assay: Otoprotective activity against gentamicin-induced neuromast hair cell death in 4 days post fertilized AB zebrafish larvae assessed as increase in hair cell survival incubated for 6 hrs by inverted microscopic method; format: functional, organism-based
Danio rerio [20] = organism: Danio rerio; assay: Otoprotective activity against neomycin-induced neuromast hair cell death in 4 days post fertilized AB zebrafish larvae assessed as increase in hair cell survival incubated for 1 hr by inverted microscopic method; format: functional, organism-based
Pseudomonas aeruginosa [21] = assay: Effect on gentamycin-induced antibacterial activity against Pseudomonas aeruginosa at 11 uM incubated for 16 to 20 hrs by BacTiter-Glo assay; format: ADME, organism-based; details: in vivo
[22] = Cytotoxicity in CD-1 mouse cochlea assessed as disruption of hair bundle morphology in inner hair cell at 30 uM after 48 hrs by confocal microscopic analysis; format: toxicity, tissue-based; procedure, shortened: as §4
[23] = Toxicity in 3 days post fertilized AB zebrafish larvae assessed as effect on blood circulation at 30 uM incubated for 48 hrs by inverted microscopic method; set-up: species or system Danio rerio; details: in vivo; procedure, shortened: as §3
[24] = Binding affinity to MET in CD-1 mouse cochlear outer hair cells measured at -84 mV membrane potential by patch clamp assay; procedure, shortened: as §2
Mus musculus [25] = organism: Mus musculus; assay: Inhibition of MET in CD-1 mouse cochlea outer hair cells assessed as blockade of MET currents at 10 uM measured at -160 mV to +80 mV membrane potential by patch clamp assay relative to control
Procedure, shortened: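 OHC MET currents recorded before and during exposure to 10 μM compound. Fractional block taken as the current during exposure relative to the control current at each membrane potential.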

Klebsiella pneumoniae [26] = assay: Effect on gentamycin-induced antibacterial activity against Klebsiella pneumoniae at 2.2 uM incubated for 16 to 20 hrs by BacTiter-Glo assay; format: ADME, organism-based; details: in vivo
Mus musculus [27] = organism: Mus musculus; assay: Inhibition of MET channel in CD-1 mouse cochlea outer hair cells assessed as reduction in GTTR uptake at 100 uM preincubated for 5 mins followed by GTTR addition and measured after 24 mins by microscopic method
Procedure, shortened: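 Mouse cochlear cultures pre-incubated 5 min with 100 μM compound or 1% DMSO, then 0.2 μM gentamicin Texas Red (GTTR) added. GTTR fluorescence intensity measured in first-row OHCs, with 10 cells analysed from each of three separate experiments (N = 30).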

[28] = Cytotoxicity in CD-1 mouse cochlea assessed as disruption of hair bundle morphology in outer hair cell at 30 uM after 48 hrs by confocal microscopic analysis; format: toxicity, tissue-based; procedure, shortened: as §4
Mus musculus [29] = organism: Mus musculus; assay: Inhibition of MET in CD-1 mouse cochlea outer hair cells assessed as reduction in MET currents at 1 to 10 uM measured at -150 mV to +100 mV membrane potential by patch clamp assay
Pseudomonas aeruginosa [30] = assay: Effect on gentamycin-induced antibacterial activity against Pseudomonas aeruginosa at 2.2 uM incubated for 16 to 20 hrs by BacTiter-Glo assay; format: ADME, organism-based; details: in vivo
Mus musculus [31] = organism: Mus musculus; assay: Inhibition of MET in CD-1 mouse cochlear outer hair cells assessed as reduction in MET currents at 1 to 10 uM measured at -164 mV membrane potential by patch clamp assay; procedure, shortened: as §2
Mus musculus [32] = organism: Mus musculus; assay: Inhibition of MET channel in CD-1 mouse cochlea outer hair bundles assessed as time constant of inward current decline at 1 uM at holding potential of […] by patch clamp assay; procedure, shortened: as §5

COc1ccccc1OCCN(CCCOc1cccc2[nH]c3ccccc3c12)CCOc1ccccc1OC
inhibition (Mus musculus [1]): inactive
Activity (Mus musculus [2]): inactive
solubility [3]: Insoluble

COc1ccccc1OCCNCCCOc1cccc2[nH]c3ccccc3c12
Kd [4]: 1000 nM
Kd [5]: 1700 nM
Activity [6]: Non-Toxic
Activity [7]: 88%
Activity (Staphylococcus aureus [8]): Non-Toxic
Activity [9]: Non-Toxic
Activity [10]: Toxic
Activity (Klebsiella pneumoniae [11]): Non-Toxic
Activity (Mus musculus [12]): Active
Activity [13]: Non-Toxic
Kd [14]: 4600 nM
Activity [15]: Non-Toxic
Activity [16]: Non-Toxic
TIME (Mus musculus [17]): 1.67e-06 h
Activity (Staphylococcus aureus [18]): Non-Toxic
EC50 (Danio rerio [19]): 10800 nM
EC50 (Danio rerio [20]): 2080 nM
Activity (Pseudomonas aeruginosa [21]): Non-Toxic
Activity [22]: Toxic
Activity [23]: Non-Toxic
Kd [24]: 2400 nM
inhibition (Mus musculus [25]): 100%
Activity (Mus musculus [2]): Active
Activity (Klebsiella pneumoniae [26]): Non-Toxic
inhibition (Mus musculus [27]): Active
Activity [28]: Toxic
inhibition (Mus musculus [29]): Active
Activity (Pseudomonas aeruginosa [30]): Non-Toxic
inhibition (Mus musculus [31]): inactive
TIME (Mus musculus [32]): 2.75e-06 h
